Experimental data: ChEMBL document CHEMBL1126566, “Studies on analogues of classical antifolates bearing the naphthoyl group in place of benzoyl in the side chain” (J Med Chem, 1993)

How the values were obtained:
HL-60 = test: Tested for the ability to inhibit growth in vitro against HL60; assay type: functional, cell-based; settings: Homo sapiens
CCRF-CEM = test: (§1) Percent inhibition of Folyl-polyglutamate synthase from CCRF-CEM cells; assay type: cell-based; set-up: concentration or dose not given beside the values; settings: Homo sapiens, dose or concentration not given here
Outline: (§2)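 FPGS was partially purified from CCRF-CEM cells by (NH₄)₂SO₄ fractionation and gel sieving, with no detectable γ-glutamyl hydrolase. Product was separated on DEAE-cellulose. Percent inhibition is reported.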

Dihydrofolate reductase [1] = biological target: T1, Dihydrofolate reductase (Mus musculus, UniProt P00375); test: Inhibitory activity of Dihydrofolate reductase in L1210 cells; assay type: cell-based
T1 sequence (P00375 whole entry): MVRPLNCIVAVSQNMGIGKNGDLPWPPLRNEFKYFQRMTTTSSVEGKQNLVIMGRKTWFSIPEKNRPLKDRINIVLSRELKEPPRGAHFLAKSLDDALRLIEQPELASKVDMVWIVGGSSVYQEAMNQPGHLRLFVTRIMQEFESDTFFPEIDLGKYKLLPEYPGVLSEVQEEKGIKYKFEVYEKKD

L1210 [2] = test: Tested for transport into L1210 cells measured as cell influx; assay type: functional, cell-based, Mus musculus
L1210 [3] = test: Tested for the ability to inhibit growth in vitro against L1210; assay type: functional, cell-based; settings: Mus musculus
Dihydrofolate reductase [4] = biological target: T2, Dihydrofolate reductase (Pneumocystis carinii, UniProt P16184); test: Tested for inhibition against Dihydrofolate reductase from Pneumocystis carinii
T2 sequence (P16184 whole entry): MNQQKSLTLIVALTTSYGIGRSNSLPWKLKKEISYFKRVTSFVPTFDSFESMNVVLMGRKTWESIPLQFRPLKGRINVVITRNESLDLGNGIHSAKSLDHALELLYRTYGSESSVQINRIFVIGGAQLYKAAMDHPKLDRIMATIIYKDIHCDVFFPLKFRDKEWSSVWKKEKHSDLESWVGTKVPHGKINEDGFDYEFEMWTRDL

[5] = Activity relative to saturating aminopterine at 100 uM against CCRF-CEM Folyl-polyglutamate synthetase; assay type: ADME; settings: human
Outline: (§3)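 FPGS from CCRF-CEM cells: freeze-thawed lysates fractionated by (NH₄)₂SO₄ (0–40% saturation pellet) and gel sieving, stored at –90 °C in 20% glycerol, free of detectable γ-glutamyl hydrolase. Product was separated on DEAE-cellulose minicolumns. Run in duplicate or triplicate, and each experiment was repeated at least once.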

CCRF S-180 = test: Tested for the ability to inhibit growth in vitro against S180; assay type: functional, cell-based; settings: Mus musculus
[6] = biological target: T3, Folylpolyglutamate synthase, mitochondrial (Mus musculus) (UniProt P48760); test: Specific activity of L1210 Folyl-polyglutamate synthase
T3 sequence (whole entry): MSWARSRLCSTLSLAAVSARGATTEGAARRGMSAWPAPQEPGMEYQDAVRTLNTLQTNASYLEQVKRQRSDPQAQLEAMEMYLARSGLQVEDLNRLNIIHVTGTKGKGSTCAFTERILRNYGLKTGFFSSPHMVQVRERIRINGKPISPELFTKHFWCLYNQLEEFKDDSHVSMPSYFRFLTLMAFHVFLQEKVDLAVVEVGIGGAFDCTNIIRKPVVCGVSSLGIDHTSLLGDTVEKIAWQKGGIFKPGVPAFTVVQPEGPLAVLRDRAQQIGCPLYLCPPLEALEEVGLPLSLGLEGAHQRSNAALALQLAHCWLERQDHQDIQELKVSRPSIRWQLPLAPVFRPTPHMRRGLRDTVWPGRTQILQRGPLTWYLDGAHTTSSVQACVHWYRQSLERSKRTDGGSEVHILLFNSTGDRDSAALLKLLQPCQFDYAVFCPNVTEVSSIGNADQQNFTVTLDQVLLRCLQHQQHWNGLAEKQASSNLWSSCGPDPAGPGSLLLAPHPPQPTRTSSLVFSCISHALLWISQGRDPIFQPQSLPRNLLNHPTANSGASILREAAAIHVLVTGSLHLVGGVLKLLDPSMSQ
Outline: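 FPGS from L1210 cells was assayed by [³H]glutamate ligation, like the human enzyme assay. Each folate substrate was at 100 μM, and only specific activity was measured.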

[7] = tested on: Folyl-polyglutamate synthase; test: Michaelis-Menten constant was determined against CCRF-CEM Folyl-polyglutamate synthase; assay type: ADME; settings: human, folylpolyglutamate synthase from CCRF-CEM cells; outline: as §3
Mus musculus [8] = test: Antitumor activity against E0771 mammary adenocarcinoma in mice at 6 mg/kg(5 days) was determined and tumor volume at day 7 was reported; assay type: functional
Outline: (§4)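 Mice bearing implanted E0771 mammary adenocarcinoma, five per test group. Dosing was daily for 5 days, starting on day 3 after implantation. Tumor volume (mm³) was calculated as 4/3πr³ and is also expressed as treated/control (%).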

Mus musculus [9] = test: Antitumor activity against E0771 mammary adenocarcinoma in mice at 6 mg/kg(5 days) was determined and […] at day 10 was reported; assay type: functional
Outline: (§5)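 E0771 mammary adenocarcinoma implanted in mice, five mice per group. Treatment was given daily for 5 days, starting day 3 after implantation. Tumor volume was calculated as 4/3πr³ and averaged on days 7, 10 and 14. T/C (%) is the treated/control tumor volume. Toxic deaths were recorded.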

Mus musculus [10] = test: Antitumor activity against E0771 mammary adenocarcinoma in mice at 6 mg/kg(5 days) was determined and tumor volume at day 14 was reported; toxic indicates 4 toxic deaths; assay type: organism-based; set-up: dose 6 mg/kg; settings: in vivo, 120 h; outline: as §5
Mus musculus [11] = test: Antitumor activity against E0771 mammary adenocarcinoma in mice at 3 mg/kg(5 days) was determined and […] at day 14 was reported; assay type: functional; outline: as §5
Mus musculus [12] = test: Antitumor activity against E0771 mammary adenocarcinoma in mice at 3 mg/kg(5 days) was determined and tumor volume at day 14 was reported; assay type: functional; outline: as §4
Mus musculus [13] = test: Antitumor activity against E0771 mammary adenocarcinoma in mice at 3 mg/kg(5 days) was determined and tumor volume at day 7 was reported; assay type: functional; outline: as §4
Mus musculus [14] = test: Antitumor activity against E0771 mammary adenocarcinoma in mice at 3 mg/kg(5 days) was determined and […] at day 7 was reported; assay type: functional; outline: as §5
Mus musculus [15] = test: Antitumor activity against E0771 mammary adenocarcinoma in mice at 3 mg/kg(5 days) was determined and tumor volume at day 10 was reported; assay type: functional; outline: as §4
Mus musculus [16] = test: Antitumor activity against E0771 mammary adenocarcinoma in mice at 6 mg/kg(5 days) was determined and […] at day 14 was reported; toxic indicates 4 toxic deaths; assay type: organism-based; set-up: dose 6 mg/kg; settings: in vivo, 120 h; outline: as §5
[17] = as §1; assay type: cell-based, Homo sapiens; outline: as §2
Mus musculus [18] = test: Antitumor activity against E0771 mammary adenocarcinoma in mice at 3 mg/kg(5 days) was determined and […] at day 10 was reported; assay type: functional; outline: as §5
Mus musculus [19] = test: Antitumor activity against E0771 mammary adenocarcinoma in mice at 6 mg/kg(5 days) was determined and tumor volume at day 10 was reported; assay type: functional; outline: as §4
Mus musculus [20] = test: Antitumor activity against E0771 mammary adenocarcinoma in mice at 6 mg/kg(5 days) was determined and […] at day 7 was reported; assay type: functional; outline: as §5

Row | SMILES | IC50 (HL-60) [nM] | inhibition (CCRF-CEM) [%] | Ki (Dihydrofolate reductase [1]) [nM] | Ki (L1210 [2]) [nM] | IC50 (L1210 [3]) [nM] | Relative Vmax [5] | IC50 (CCRF S-180) [nM] | Specific activity (pM hr-1 (mg of protein)-1) [6] | further results
1 | Nc1nc(N)c2cc(CNc3ccc(C(=O)NC(CCC(=O)O)C(=O)O)c4ccccc34)cnc2n1 (stereo not drawn) | 1.4 | 21 | 0.00365 | 1520 | 4.2 | 0.01 | 3.9 |  | IC50 (Dihydrofolate reductase [4]): 0.00053 nM
2 | Nc1nc(N)c2nc(CNc3ccc(C(=O)NC(CCC(=O)O)C(=O)O)c4ccccc34)cnc2n1 (stereo not drawn) | 4.6 | 12 | 0.00455 | 920 | 6 | 0.03 | 5.9 | 0.41 | 
3 | Nc1nc(N)c2nc(CNc3ccc(C(=O)N[C@@H](CCC(=O)O)C(=O)O)cc3)cnc2n1 [AMINOPTERIN] |  |  |  |  |  | 1 |  | 1.91 | Km [7]: 4.1 µM
4 | Cc1c(CNc2ccc(C(=O)NC(CCC(=O)O)C(=O)O)c3ccccc23)cnc2nc(N)nc(N)c12 (stereo not drawn) | 0.74 |  | 0.00508 | 1310 | 3.9 | 0.02 | 3.8 |  | Tumor volume (Mus musculus [8]): 87 mm**3; T/C (Mus musculus [9]): 7%; Tumor volume (Mus musculus [10]): Toxic; T/C (Mus musculus [11]): 60%; Tumor volume (Mus musculus [12]): 1048 mm**3; Tumor volume (Mus musculus [13]): 113 mm**3; T/C (Mus musculus [14]): 51%; Tumor volume (Mus musculus [15]): 421 mm**3; T/C (Mus musculus [16]): Toxic; IC50 [17]: 69000 nM; T/C (Mus musculus [18]): 68%; Tumor volume (Mus musculus [19]): 42 mm**3; T/C (Mus musculus [20]): 39%
